Compound activity from PubChem BioAssay.
Insulin prom up: MIN6 insulin promoter up-regulation. z-score at 5 µM. MIN6 insulin promoter-GFP reporter, high-content imaging; hits give high values. 190,000 compounds, 0.3% hits;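 active = z-score above 3 at 5 µM with at least 500 cells counted in the well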
PERK inh: blocks human PERK kinase. 220,000 compounds, 0.17% hits. Q9NZJ5. CHO PERK-DD fusion, SEAP luminescence translation reporter. inhibition, % at 5.6 µM;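 active = inhibition above the mean inhibition of all tested compounds plus 3 SD, set separately per screening campaign, cut at about 2.9% in these data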;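 also: PERK kinase domain activated by AP20187 dimerizer at 100 nM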
Autophagy HCS: autophagy modulation, high-content screen; 190,000 compounds, 0.98% hits; calls only at 10 µM (by protocol); MEF GFP-LC3 puncta imaging; test concentration mostly 10 µM;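 active = percentage of spot-positive cells more than 3 SD above its plate mean, without a fluorescence outlier flag or 80% toxicity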
Dynein transport: blocks dynein driven cargo transport along microtubules | 3617.4 mouse cells, GR-EGFP nuclear translocation imaging; test concentration mostly 20 µM; stimulated with dexamethasone, 1 µM; hits give low values | z-score, hits read low | 220,000 compounds, 0.47% hits | AID 1381;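 active = plate z-score of nuclear minus cytoplasmic receptor signal below a set negative limit, without overly bright fluorescence or cell loss, cut at about -3.5 in these data, passing the limit was not always enough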;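 also: z-score of nuclear minus cytoplasmic ring GR-EGFP intensity difference per well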
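Medium: Induction medium lacking tetracycline, stripped serum | Probe or stimulus: 1.0 µM final dexamethasone stimulus | Schedule: 48 h induction, then 1 h compound, then 30 min agonist, 37 °C | Signal: Automated 10x imaging of fixed Hoechst-stained cells | Evaluation: Per-cell GR-EGFP intensity, nucleus versus surrounding cytoplasmic ring, well-averaged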
Insulin prom inh: TRM-6 insulin promoter activity inhibition; 130,000 compounds, 0.9% hits; inhibition, % at 2 µM; TRM-6 cells (human fetal islet line), insulin promoter-eGFP reporter, imaging; reporter expression induced with tamoxifen; AID 1273;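 active = inhibition above the mean plus 3 SD, with well images judged a real hit on visual review, cut at about 60% in these data, passing the limit was not always enough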
Hits are given with their value; – = inactive; ? = inconclusive; · = not tested or not shown; + = active, no number. A selection: hits, their analogues and other compounds. The true share with any hit is near 2.1%.

SMILES	Insulin prom up	PERK inh	Autophagy HCS	Dynein transport	Insulin prom inh
CCOc1ccc(S(=O)(=O)Nc2cc(OC)ccc2OC)cc1	–	–	+	–	–
O=C(CCc1nnc(C2(c3ccc(Cl)cc3)CCC2)o1)NCCCn1cccn1	–	–	–	–	·
Cc1ccc(S(=O)(=O)N2CCC(C(=O)N3CCC[C@H]3C(=O)NCc3ccco3)CC2)cc1	–	–	+	–	–
O=C(Nc1ccc(Cl)cc1)c1cc2nc(-c3ccco3)cc(C(F)(F)F)n2n1	–	–	–	–	71
Cc1cc(C(=O)NCCCN(C)C)c2ccccc2n1	–	–	–	–	77.8
O=C1C2ON(c3ccccc3)C(c3ccncc3)C2C(=O)N1c1ccccc1 (stereo not given)	–	–	–	–	72.7
CCOC(=O)c1[nH]c2cc(OC)c(OC)cc2c1NC(=O)CN1CCN(c2ccc(OC)cc2)C(C)C1 (stereo not given)	–	–	–	–	66.7
CCOC(=O)N(C)OC(=O)Nc1ccc(Cl)c(Cl)c1	–	–	–	–	–
CCOc1ccc(/C=N/Nc2ccc(C(F)(F)F)cc2[N+](=O)[O-])cc1O	–	–	–	–	71
Cc1csc(NC(=O)CSc2nnc(Cn3c(=O)sc4ccccc43)n2-c2ccccc2)n1	–	–	–	–	·
CC(C)CC(=O)Nc1ccc(C(=O)CN2CCC(C)CC2)cc1	–	–	–	–	·
Cc1ccc(-n2c(=O)cc(N3CC(C)CC(C)C3)[nH]c2=O)cc1 (stereo not given)	–	–	–	–	73
COc1ccc(C(=O)Cn2nnc(-c3ccccc3NC(=O)c3ccco3)n2)cc1	–	–	–	–	·
NNC(=O)c1ccc(OCC2CC(c3ccc(Cl)cc3)=NO2)cc1 (stereo not given)	–	–	·	–	·
CCN(CC)c1ccc(/C=N/N=C(N)N)c(O)c1	–	–	+	–	·
CC(=O)Oc1ccccc1N(C(C)=O)S(=O)(=O)c1cccc([N+](=O)[O-])c1	–	–	–	–	·
O=S(CC1CC1(Cl)Cl)CC1CC1(Cl)Cl (stereo not given)	–	–	+	–	–
Cc1c(C(=O)Nc2ccc(F)cc2)oc2ccc(S(=O)(=O)N3CC(C)CC(C)C3)cc12 (stereo not given)	–	–	–	–	71
Cc1ccc(C(=O)CSc2ncn[nH]2)cc1	–	–	–	–	–
CC1(c2ccccc2Cl)NC(=O)N(CC(=O)Nc2ccc3c(c2)OCO3)C1=O (stereo not given)	–	–	–	–	–
Cc1nc2ccc(S(=O)(=O)NCC(=O)N3CCCC(C)C3)cc2s1 (stereo not given)	–	–	–	–	72.7
COc1ccc(/C=N/Nc2ccc(C(F)(F)F)cc2[N+](=O)[O-])cc1O	–	–	–	–	–
CCn1ccnc1CN(C)Cc1nc(Cc2cccc(C(F)(F)F)c2)no1	–	–	–	–	–
COc1ccc(-c2nnc(SCc3ccccc3F)o2)cc1	·	–	–	–	86.7
C=CCNc1nc(N2CCCC2)nc2ccccc12	–	–	–	–	79
SMILES	Insulin prom up	PERK inh	Autophagy HCS	Dynein transport	Insulin prom inh
CCCc1nn(CCc2ccccn2)c(N)c1CC	·	–	–	–	69.2
CC(=O)Nc1ccc(S(=O)(=O)N2c3ccccc3C(C)=CC2(C)C)cc1	–	–	+	–	·
COc1cccc(NC(=O)N2CCN(c3cccc(C)c3C)CC2)c1	–	–	+	–	–
COc1ccccc1OCC#CCNC1CCCCC1C (stereo not given)	–	–	–	–	·
COc1ccc(Br)cc1CNC(=O)Cc1c(C(=O)O)[nH]c2ccc(Cl)cc12	–	–	–	–	·
Cc1nc(N/N=C/c2ccc(O)cc2)c2cnn(-c3ccccc3)c2n1	–	–	–	–	89
COC(=O)CSc1nnc(CNc2ccc(Cl)cc2)n1-c1ccccc1	–	–	–	–	–
COc1cc2nc(NCCCN3CCN(C)CC3)n3nc(-c4ccccc4)nc3c2cc1OC	–	–	+	–	·
O=C(CN1CCOCC1)N/N=C/c1ccc(-c2cccc(Cl)c2Cl)o1	–	–	·	–	·
Cc1nccc(-c2cc(-c3ccc(Cl)cc3Cl)no2)n1	–	–	·	–	·
Cc1cc(C)cc(OCc2nc3ncc(Br)cc3[nH]2)c1	·	–	+	–	–
Cc1ccc(NCC(=O)Nc2c(C)n(C)n(-c3ccccc3)c2=O)cc1S(=O)(=O)N(C)C	–	–	·	–	·
Brc1ccc2[nH]c3c(c2c1)CCC3	–	–	·	–	·
CCOC(=O)C(NC(=O)N(C)C)(Nc1sc(C)c(CC)c1C#N)C(F)(F)F (stereo not given)	–	–	–	–	–
N#C/C(=C\c1ccc([N+](=O)[O-])o1)c1nc2ccccc2[nH]1	?	–	–	–	·
c1ccc(NCc2nc(-c3ccccc3)no2)cc1	–	–	–	–	80.0
CC(Nc1nc(N2CCCCC2)nc2ccccc12)c1ccccc1 (stereo not given)	–	–	–	–	–
Cc1nc2cc(C(F)(F)F)ccc2n1C	–	–	–	–	75
O=C(O)CCC(=O)Nc1nnc(C(F)(F)F)s1	–	–	–	–	–
CC(=O)Nc1ccc(NC(=O)c2ccc(CSc3ccccc3)o2)cc1	–	–	–	–	81.8
CCCC(=O)n1nc(-c2cccnc2)nc1N	–	–	–	–	94.3
COCCCNCC#CCOc1ccc(OC)cc1	–	–	+	–	·
CC(C)Sc1ncc(S(=O)(=O)c2ccccc2)c(=O)[nH]1	–	–	–	–	–
O=C(Nc1nc2ccccc2s1)C1CC(=O)N(c2ccc(Br)cc2)C1 (stereo not given)	·	–	–	–	67
N#C/C(=C\c1ccc(-c2ccc(S(=O)(=O)N3CCOCC3)cc2)o1)C(=O)NC1CC1	–	–	–	–	62
SMILES	Insulin prom up	PERK inh	Autophagy HCS	Dynein transport	Insulin prom inh
Cc1onc(-c2c(Cl)cccc2Cl)c1CO/N=C(\C#N)c1c(Cl)cccc1Cl	·	–	·	–	·
FC(F)(F)c1cnc(Oc2ccccc2-c2nnco2)c(Cl)c1	–	–	–	–	–
Cc1ccccc1NC(=O)c1sc(NC(=O)COc2ccccc2)c(C#N)c1C	–	–	–	–	–
COc1ccc(-c2csc(/C(C#N)=C/Nc3ccc4c(c3)OCCO4)n2)cc1	–	–	–	–	–
Cc1ccc(-n2c(Cl)c(Cl)nc(Cl)c2=O)cc1	?	–	–	-4.1	–
COc1ccc(NC(C)(C)c2nnnn2-c2c(C)cccc2C)cc1	–	–	·	–	·
COc1ccc2nc(/C(C#N)=C\c3ccc(Oc4ccc([N+](=O)[O-])cn4)cc3)[nH]c2c1	–	–	+	–	–
COc1ccc(CC(=O)NCc2nc(-c3ccccc3)no2)cc1	–	–	–	–	·
Cc1ccccc1NS(=O)(=O)c1ccc(OCC(=O)NCc2cccnc2)cc1	–	–	+	–	·
Cc1ccc(/C(O)=C2/C(=O)C(=O)OC2c2ccc(Cl)cc2)cc1 (stereo not given)	–	–	–	–	–
COc1ccc(OC)c(NC(=O)CSc2nc3ccccc3cc2Cc2ccccc2)c1	–	2.9	–	–	–
CC(C)NC(=O)NC(=O)COC(=O)c1ccc([N+](=O)[O-])cc1Cl	–	–	–	–	·
N#Cc1nc(N2CCOCC2)nc(N2CCOCC2)n1	3.3	–	–	–	·
